Test results from ChEMBL document CHEMBL3272284, “Drugs derived from cannabinoids. 6. Synthesis of cyclic analogues of dimethylheptylpyran” (1976).
The source made the active and inactive calls. No cut-off for these calls is given here.

What was measured:
[1] = test system: Rattus norvegicus; assay: Antihypertensive activity in rat assessed as reduction of blood pressure at 10 mg/kg, po after 24 hrs; assay type: functional; design: scale not given: the % may be the effect or the level left
In short: (§1)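 Cardiovascular screen in hypertensive rats. Compounds were given orally and blood pressure was measured after dosing, with readings taken at 3 h and over 24 h. Activity is expressed as percent decrease in blood pressure.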

[2] = test system: Rattus norvegicus; assay: Antihypertensive activity in rat assessed as reduction of blood pressure at 0.1 mg/kg, po; assay type: functional; design: scale not given: the % may be the effect or the level left; in short: as §1
[3] = test system: Mus musculus; assay: Central nervous system activity in mouse assessed as fighting at 10 mg/kg, po; assay type: functional, organism-based; design: dose 10 mg/kg
[4] = test system: Mus musculus; assay: […] activity in mouse assessed as protection against audiogenic seizure up to 30 mg/kg, po; assay type: functional, organism-based; design: dose 30 mg/kg
[5] = test system: Rattus norvegicus; assay: Antidepressant activity in rat assessed as motor activity at 5 mg/kg, po; assay type: functional, organism-based; design: dose 5 mg/kg
[6] = test system: Rattus norvegicus; assay: Antihypertensive activity in rat assessed as reduction of blood pressure at 10 mg/kg, po after 3 hrs; assay type: functional; design: scale not given: the % may be the effect or the level left; in short: as §1
[7] = test system: Rattus norvegicus; assay: Antihypertensive activity in po dosed rat assessed as reduction of blood pressure; assay type: functional, organism-based; in short: as §1

CCCCCC(C)C(C)c1cc(O)c2c(c1)OC(C)(C)C1=C2CC(C)CC1 (stereo not given)
Activity [1]: 38%
Activity [2]: 8%

CCCCCC1Cc2c(cc(O)c3c2OC(C)(C)C2=C3CC(C)CC2)C1C (stereo not given)
Activity [3]: inactive
Activity [4]: inactive
Activity [5]: inactive
Activity [6]: 6%

CCCCCC1Cc2c(cc3c(c2O)C2=C(CCC(C)C2)C(C)(C)O3)C1C (stereo not given)
Activity [3]: inactive
Activity [4]: inactive
Activity [5]: inactive
Activity [7]: inactive
